Data set [1] addresses T1, Adenosine receptor A2b (Homo sapiens) (UniProt P29275).
T1 sequence (whole entry): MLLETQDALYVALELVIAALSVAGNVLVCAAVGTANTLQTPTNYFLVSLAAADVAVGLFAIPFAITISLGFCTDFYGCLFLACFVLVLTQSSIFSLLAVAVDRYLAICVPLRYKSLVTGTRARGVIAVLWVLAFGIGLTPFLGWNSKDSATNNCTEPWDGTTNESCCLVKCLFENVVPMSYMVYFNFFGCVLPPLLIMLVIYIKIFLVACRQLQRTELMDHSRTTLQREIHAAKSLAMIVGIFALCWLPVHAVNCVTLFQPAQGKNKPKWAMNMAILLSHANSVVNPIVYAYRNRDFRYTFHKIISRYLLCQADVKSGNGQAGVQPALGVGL
The data set can be described thus: Displacement of [3H]MRS-1754 from human adenosine A2B receptor expressed in HEK293 cell membranes at 1 uM after 90 mins relative to control. A digest of the protocol: (§1)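 Membranes from HEK-293 cells stably transfected with human receptor, pre-treated with adenosine deaminase. Radioligands: 1 nM [3H]DPCPX (A1), 1 nM [3H]ZM241385 (A2A), 1.6 nM [3H]MRS-1754 (A2B), 2 nM [3H]HEMADO (A3). Buffers: Tris pH 7.4 (A1, A2A, A3) or pH 6.5 (A2B), with ADA. Incubated 90 min at room temperature, then filtered. Nonspecific binding defined with 100 µM NECA. Ki from 8 concentrations run in triplicate.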

The target of data set [2] is T1, Adenosine receptor A2b (Homo sapiens). Briefly: Displacement of [3H]MRS-1754 from human adenosine A2B receptor expressed in HEK293 cell membranes at 30 uM after 90 mins relative to control. The method, boiled down: as §1
For data set [3], the target named is Adenosine receptor A2a (Homo sapiens, UniProt P29274). Briefly: Displacement of [3H]ZM241385 from human adenosine A2A receptor expressed in HEK293 cell membranes at 1 uM after 90 mins relative to control. A digest of the protocol: as §1
Chain of Adenosine receptor A2a (P29274 whole entry): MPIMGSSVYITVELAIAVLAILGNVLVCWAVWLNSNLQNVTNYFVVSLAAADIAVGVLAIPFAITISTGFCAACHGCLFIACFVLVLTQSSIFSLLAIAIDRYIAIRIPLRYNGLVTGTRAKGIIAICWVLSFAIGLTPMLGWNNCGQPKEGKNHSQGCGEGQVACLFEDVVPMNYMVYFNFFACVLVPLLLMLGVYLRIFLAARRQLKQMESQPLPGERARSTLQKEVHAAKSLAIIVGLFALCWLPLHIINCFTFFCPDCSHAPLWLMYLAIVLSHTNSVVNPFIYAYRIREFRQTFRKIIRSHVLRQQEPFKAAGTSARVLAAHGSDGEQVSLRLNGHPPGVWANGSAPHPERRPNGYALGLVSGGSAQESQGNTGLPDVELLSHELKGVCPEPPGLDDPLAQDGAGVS
Data set [4] addresses CYP2C9 (Homo sapiens, UniProt P11712). Briefly: Inhibition of CYP2C9 (unknown origin) at 5 uM relative to control. In kind it is ADME.
Data set [5] addresses CYP2C19 (Homo sapiens, UniProt P33261). The data set can be described thus: Inhibition of CYP2C19 (unknown origin) at 5 uM relative to control. In kind it is ADME.
A short description of data set [6]: Protein binding in rat plasma at 5 uM. In kind it is ADME, cell-free. Conditions: read-out: PPB (converted).
A short description of data set [7]: Thermodynamic solubility of the compound in pH 2 solution. In kind it is physicochemical. Conditions: read-out: Therm_solubility.
Data set [8] in a line: Drug metabolism assessed as hydroxylation at N-1 propyl by metabolic soft spot analysis. In kind it is physicochemical.
The nature of data set [9]: Drug metabolism assessed as hydroxylation at C-8 cyclopentyl by metabolic soft spot analysis. In kind it is physicochemical.
The target in data set [10] is T2, Adenosine receptor A2b (Homo sapiens, UniProt P29275).
T2 sequence (P29275 whole entry): T1 sequence (whole entry)
Briefly: Displacement of [3H]MRS-1754 from human adenosine A2B receptor expressed in HEK293 cell membranes after 90 mins. A digest of the protocol: as §1

Data set [11] deals with T3, hERG (KCNH2) (Homo sapiens, UniProt Q12809). The data set can be described thus: Inhibition of human ERG at 5 uM relative to control.
T3 sequence (Q12809 whole entry): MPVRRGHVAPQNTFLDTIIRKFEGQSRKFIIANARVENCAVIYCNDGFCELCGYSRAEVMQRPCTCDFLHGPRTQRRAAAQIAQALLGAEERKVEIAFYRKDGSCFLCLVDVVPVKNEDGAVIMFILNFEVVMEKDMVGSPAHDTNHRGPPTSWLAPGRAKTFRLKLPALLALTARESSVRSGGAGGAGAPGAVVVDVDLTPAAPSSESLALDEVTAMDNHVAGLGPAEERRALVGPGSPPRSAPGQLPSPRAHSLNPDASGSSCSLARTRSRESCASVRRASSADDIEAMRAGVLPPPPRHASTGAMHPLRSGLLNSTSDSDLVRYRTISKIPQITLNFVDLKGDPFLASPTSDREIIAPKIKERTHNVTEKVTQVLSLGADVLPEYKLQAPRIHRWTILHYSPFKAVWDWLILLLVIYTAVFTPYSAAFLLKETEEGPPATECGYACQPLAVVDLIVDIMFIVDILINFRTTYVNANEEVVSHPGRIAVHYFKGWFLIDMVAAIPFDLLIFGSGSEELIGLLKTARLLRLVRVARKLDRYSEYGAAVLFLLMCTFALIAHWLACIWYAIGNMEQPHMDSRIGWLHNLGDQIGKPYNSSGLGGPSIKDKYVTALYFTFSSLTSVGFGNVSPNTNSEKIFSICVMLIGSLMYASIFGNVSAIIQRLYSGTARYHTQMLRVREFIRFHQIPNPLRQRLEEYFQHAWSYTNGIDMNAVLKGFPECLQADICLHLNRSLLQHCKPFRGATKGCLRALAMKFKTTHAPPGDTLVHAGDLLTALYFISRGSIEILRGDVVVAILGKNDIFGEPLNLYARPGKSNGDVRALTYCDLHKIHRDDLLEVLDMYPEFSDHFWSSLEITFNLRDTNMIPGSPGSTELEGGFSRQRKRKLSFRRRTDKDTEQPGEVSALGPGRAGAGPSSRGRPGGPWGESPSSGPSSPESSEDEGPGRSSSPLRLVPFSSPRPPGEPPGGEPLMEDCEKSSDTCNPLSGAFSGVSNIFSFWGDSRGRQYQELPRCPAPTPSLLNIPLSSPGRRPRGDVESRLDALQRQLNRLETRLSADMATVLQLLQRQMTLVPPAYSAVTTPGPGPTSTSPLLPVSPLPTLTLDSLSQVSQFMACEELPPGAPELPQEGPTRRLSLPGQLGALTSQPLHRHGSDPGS
Data set [12] has as its target T3, hERG (KCNH2). The data set can be described thus: Inhibition of human ERG at 25 uM relative to control.
Data set [13] can be described thus: Protein binding in mouse plasma at 5 uM. In kind it is ADME, cell-free. Conditions: read-out: PPB (converted).
Data set [14] can be described thus: Cmax in Wistar rat at 5 mg/kg, po via gavage by LC-Ms/MS analysis. Conditions: in vivo. In kind it is ADME, organism-based. Also noted: dose 5 mg/kg, route oral. The method, boiled down: (§2)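 Male Wistar rats (230 ± 15 g), fasted overnight with water available. IV dose of 3 mg/kg given by tail vein as a solution (0.6 mg/mL, 5 mL/kg). PO dose of 5 mg/kg given by gavage as a suspension. Blood was collected into K2EDTA at 0.008 (IV only) to 24 h and plasma was spun off. Samples were precipitated with acetonitrile and run on LC/MS/MS. Parameters came from non-compartmental analysis of individual animals, mean of n = 4.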

Data set [15] can be described thus: Tmax in Wistar rat at 5 mg/kg, po via gavage by LC-Ms/MS analysis. In kind it is ADME, organism-based. To be noted: in vivo. The method, boiled down:
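Male Wistar rats (230 ± 15 g), fasted overnight with water available. IV dosing at 3 mg/kg by tail vein as solution (0.6 mg/mL, 5 mL/kg). PO dosing at 5 mg/kg by oral gavage. Serial blood sampling into K2EDTA from 0.008 (IV only) to 24 h. Plasma precipitated with acetonitrile containing internal standard and analysed by LC/MS/MS. Non-compartmental parameters calculated per animal; values are means of n = 4.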

Data set [16] can be described thus: AUC(0 to t) in Wistar rat at 5 mg/kg, po via gavage by LC-Ms/MS analysis. In kind it is ADME, organism-based. Conditions: in vivo. The method, boiled down:
as §2

The nature of data set [17]: Plasma concentration in Wistar rat at 5 mg/kg, po via gavage measured at 1 hr post dose by LC-Ms/MS analysis. In kind it is ADME, organism-based. The method, boiled down: (§3)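 Male Wistar rats, fasted overnight and for 2 h after dosing, given an oral solution at 5 mg/kg (0.5 mg/mL). Vehicle: NMP 10% with Labrasol 30% or PEG-400 20%, in citrate buffer […]. Blood and brain were taken at discrete time points, n = 2 per time point. Brain was homogenized 1:2 in PBS. Samples were precipitated with acetonitrile and run on LC-MS/MS; LLOQ 10 ng/mL.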

A short description of data set [18]: Plasma concentration in Wistar rat at 5 mg/kg, po via gavage measured at 2 hrs post dose by LC-Ms/MS analysis. In kind it is ADME, organism-based. The method, boiled down:
as §3

A short description of data set [19]: Plasma concentration in Wistar rat at 5 mg/kg, po via gavage measured at 4 hrs post dose by LC-Ms/MS analysis. In kind it is ADME, organism-based. The method, boiled down: as §3
The nature of data set [20]: Drug uptake in Wistar rat brain at 5 mg/kg, po via gavage measured at 1 hr post dose by LC-Ms/MS analysis. Conditions: read-out: Drug uptake. In kind it is ADME, organism-based. A digest of the protocol: as §3
Data set [21] is described as follows: Drug uptake in Wistar rat brain at 5 mg/kg, po via gavage measured at 2 hrs post dose by LC-Ms/MS analysis. To be noted: read-out: Drug uptake. In kind it is ADME, organism-based. A digest of the protocol:
as §3

The nature of data set [22]: Drug uptake in Wistar rat brain at 5 mg/kg, po via gavage measured at 4 hrs post dose by LC-Ms/MS analysis. In kind it is ADME, organism-based. To be noted: read-out: Drug uptake. A digest of the protocol:
as §3

Data set [23] is described as follows: Ratio of drug level in Wistar rat brain to plasma at 5 mg/kg, po via gavage measured at 2 hrs post dose by LC-Ms/MS analysis. In kind it is ADME, organism-based. Conditions: read-out: BPR. The method, boiled down:
as §3

For data set [24], the system named is Rattus norvegicus. Briefly: Kaliuretic activity in Wistar rat at 3 to 30 mg/kg, po via gavage measured after 4 hrs. In kind it is functional, organism-based. The method, boiled down:
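Male Wistar rats (250-300 g, n = 6) dosed orally at 5 mL/kg. Vehicles: DMAC 5%/NaOH/saline, or NMP 10%/PEG-400 20%/saline pH 12.0. Rats were then kept singly in metabolic cages without food or water for 4 h. Urine volume, Na+ and K+ were measured with a biochemistry analyser.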

Data set [25] has as its system Rattus norvegicus. The data set can be described thus: Effect on serum K+ level in Wistar rat at 3 to 30 mg/kg, po via gavage. In kind it is ADME, organism-based. To be noted: in vivo.

Each structure is given as a SMILES string. Converted amounts (≈) assume the structure as drawn. The source made the active and inactive calls. The rule behind the calls is not given here.

The values below come from ChEMBL document CHEMBL3992564, “Design and synthesis of novel, potent and selective hypoxanthine analogs as adenosine A1 receptor antagonists and their biological evaluation” (Bioorg Med Chem, 2017).

Chain of CYP2C9 (P11712 whole entry): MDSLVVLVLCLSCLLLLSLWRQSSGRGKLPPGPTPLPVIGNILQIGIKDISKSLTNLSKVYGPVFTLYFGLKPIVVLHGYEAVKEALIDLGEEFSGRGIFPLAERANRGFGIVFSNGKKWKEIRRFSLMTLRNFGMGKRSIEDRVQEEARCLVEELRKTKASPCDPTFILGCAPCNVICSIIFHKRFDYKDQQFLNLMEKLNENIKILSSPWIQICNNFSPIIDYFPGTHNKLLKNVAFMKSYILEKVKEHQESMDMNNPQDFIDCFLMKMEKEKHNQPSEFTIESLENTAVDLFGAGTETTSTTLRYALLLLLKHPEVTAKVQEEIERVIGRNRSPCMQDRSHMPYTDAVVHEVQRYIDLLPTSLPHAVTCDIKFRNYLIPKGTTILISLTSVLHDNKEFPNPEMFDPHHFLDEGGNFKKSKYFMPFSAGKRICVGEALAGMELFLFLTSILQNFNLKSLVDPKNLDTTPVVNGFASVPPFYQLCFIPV
Chain of CYP2C19 (P33261 whole entry): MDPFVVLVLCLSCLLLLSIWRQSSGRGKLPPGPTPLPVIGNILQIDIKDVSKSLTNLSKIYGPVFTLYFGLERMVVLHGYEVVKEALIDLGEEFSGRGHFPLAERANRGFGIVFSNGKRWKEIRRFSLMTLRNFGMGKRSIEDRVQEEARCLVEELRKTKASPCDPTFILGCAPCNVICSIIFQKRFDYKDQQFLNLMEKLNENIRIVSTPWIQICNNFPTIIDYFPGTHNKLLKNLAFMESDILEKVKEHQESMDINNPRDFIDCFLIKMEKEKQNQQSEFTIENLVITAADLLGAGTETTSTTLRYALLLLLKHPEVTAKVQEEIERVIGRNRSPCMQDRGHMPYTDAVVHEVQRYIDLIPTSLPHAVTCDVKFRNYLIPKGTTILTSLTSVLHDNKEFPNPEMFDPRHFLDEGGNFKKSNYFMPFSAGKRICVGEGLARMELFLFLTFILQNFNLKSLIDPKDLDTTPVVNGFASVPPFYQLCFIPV

On to `CCCn1c(Oc2cccnc2C)nc2nc(C3CCCC3)[nH]c2c1=O`, for which the inhibition in data set [1] is 49%; in data set [2], 91%; in [3], 33%. Also, the inhibition at 5 µM in data set [4] stood at 4%; in data set [5], 10%. For the same compound, the fraction unbound at 5 µM in [6] was 0.23. In addition, the solubility thermodynamic in data set [7] was determined as 2150 µM (≈ 761 µg/mL). For the same compound, the Drug metabolism result in [8] and in data set [9] was “Metabolite_Detected” throughout.

Compound `CCCn1c(Oc2ccc(F)c(F)c2)nc2nc(C3CCCC3)[nH]c2c1=O` showed an IC50 in [10] above 10 µM. Also, in data set [10], the Ki was above 10 µM. In [3], the inhibition result is “inactive”. For the same compound, the inhibition at 5 µM in [11] came out at 2%; in data set [5], 0%. 25 µM produced 4% inhibition in [12]. Besides, the fraction unbound at 5 µM in data set [13] and in data set [6] was 0.01 each time. In data set [7], the solubility thermodynamic is 77 µM (≈ 28.8 µg/mL). In data set [14], this compound had a Cmax of 9710 nM. In addition, the Tmax in [15] was 97.8 min. In data set [16], this compound came in with an area under the curve AUC(0-t) of 3.19 µM·h. For the same compound, the figures for the concentration at 1 h in data set [17] and in data set [20] were 1640 nM and 90 nM, respectively. Further, the figures for the concentration at 2 h in [18] and in data set [21] were 940 nM and 50 nM, respectively. For the same compound, the concentration at 4 h in data set [19] was determined as 1810 nM; in [22] it was 80 nM. In addition, the Kp at 2 h in data set [23] was 0.05. In addition, the result in [24] was Active. Besides, the Activity result in [25] is given as “Non-Toxic”.

Compound `CCCn1c(-c2cccc(OC)c2)nc2nc(C3CCCC3)[nH]c2c1=O` gave a Ki in data set [10] of 1.1 µM. Moreover, the inhibition at 5 µM in data set [11] is 9%; in data set [4], 7%. Besides, in [12], the inhibition at 25 µM came out at 72%. The fraction unbound at 5 µM in data set [13] and in data set [6] was 0.05 throughout. The solubility thermodynamic in [7] was 614 µM (≈ 216 µg/mL). The compound further displayed a Cmax in data set [14] of 1740 nM. The Tmax in [15] is 18 min. For the same compound, in [16], the AUC(0-t) is 1.6 µM·h. Further, the concentration at 1 h was found to be 670 nM in [17] and 10 ng/g in [20]. Also, the concentration at 2 h in data set [18] was found to be 540 nM; in data set [21] it was 10 ng/g. Further, the concentration at 4 h amounted to 40 nM in data set [19] and 10 ng/g in data set [22].
